Compound activity: PubChem, several laboratories
In the library only some 3.5% were active in any assay of this set; here they are far more common.
MEKK3 PB1 HTS = modulators (inhibitors or enhancers) of MEK5 binding to human MEKK3 PB1 domain; Q99759; bead-based flow cytometry, Alexa488-MEK5 binding to MEKK3; actives lie on both sides; 0 = blocked by unlabeled MEK5, 100 = vehicle; binding response (% of control), % at 10 µM; hit rate 1.4% among 290,000;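 active means binding response more than 3 SD above or below the average of its plate-row segment, actives on both sides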;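 further: Alexa488 bead fluorescence after subtracting the streptavidin-only scavenger bead signal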
ABCB1 block = human ABCB1 inhibition, ABCG2 as counter-screen. hit rate 0.067% among 190,000. inhibition, % at 6.6 µM. CCRF-Adr cells, JC-1 efflux, flow cytometry. P08183; in the data active means inhibition above about 40%;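 further: 0% = vehicle and 100% = reference inhibitor; higher value means more JC-1 retained so stronger ABCB1 efflux block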
WT yeast gro inh = growth inhibition of WT yeast, mitochondrial fusion screen; mitochondrial fusion phenotypic screen, WT strain; inhibition, % at 10 µM; hit rate 2.1% among 190,000; in the data active means inhibition above about 58%; tested in S. cerevisiae
MEKK2 mut-MEK5 = signal of MEK5 binding to mutant human MEKK2 PB1 domain; hit rate 0.35% among 290,000; percent response, % at 10 µM; bead flow cytometry, Alexa488-MEK5 binding to MEKK2 mutant; in the data active means percent response above about 24%, passing the limit was not always enough
ABCG2 block = human ABCG2 inhibition, ABCB1 as counter-screen. Q9UNQ0. IgMXP3 cells, JC-1 efflux, flow cytometry. inhibition, % at 6.6 µM. hit rate 0.1% among 190,000;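 active means inhibition above 80%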;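 further: 0% = DMSO and 100% = nicardipine control wells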
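System: two drug-resistant human cell lines, ABCG2 and ABCB1; controls: nicardipine high and DMSO low controls; times: 10 min exposure at 25 °C with rotation, no wash; detection: flow cytometry of retained JC-1 fluorescence; read-out basis: percent efflux inhibition, scaled nicardipine 100% to DMSO 0%; doses: one concentration, 6.6 µM final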
MEKK2 WT-MEK5 = raises or lowers MEK5 binding to wildtype human MEKK2 PB1 domain | bead flow cytometry, Alexa488-MEK5 binding to MEKK2 WT; actives lie on both sides | Q9Y2U5 | hit rate 1.1% among 290,000 | binding response (% of control), % at 10 µM; in the data active means binding response below about 67% or above about 130%
* = called active by the depositor; [ ] = another dose, or the depositor's remark.

Screening COc1ccccc1NC(=O)COC(=O)c1ccc([N+](=O)[O-])s1 returned MEKK3 PB1 HTS 99, ABCB1 block 1, WT yeast gro inh 95*, MEKK2 mut-MEK5 -3, ABCG2 block 20 and MEKK2 WT-MEK5 98.
CCCC[C@@H]1CNC(=S)N1CCc1cccc(F)c1 was read as MEKK3 PB1 HTS 92, ABCB1 block 0, WT yeast gro inh 65*, MEKK2 mut-MEK5 4, ABCG2 block 1 and MEKK2 WT-MEK5 101.
Cn1cc(C(=O)c2ccc(Cl)cc2Cl)cc1C(=O)O was read as ABCB1 block 0, WT yeast gro inh 92* and ABCG2 block 1.
`COc1ccc2nc(NC(=O)C3CCN(C(=O)c4ccco4)CC3)sc2c1` gave MEKK3 PB1 HTS 98, MEKK2 mut-MEK5 0 and MEKK2 WT-MEK5 95.
COc1ccc(NC(=O)CCC(=O)Nc2nnc(C3CCCCC3)s2)c(OC)c1 was read as MEKK3 PB1 HTS 105, MEKK2 mut-MEK5 9 and MEKK2 WT-MEK5 106.
For O=C(O)CCCNc1cc(N2CCN(C(=O)c3ccco3)CC2)c2noc3c2c1C(=O)c1ccccc1-3 the results were MEKK3 PB1 HTS 67*[inhibitor], MEKK2 mut-MEK5 -11 and MEKK2 WT-MEK5 60*[inhibitor].
`Cc1ccccc1OCc1nc2ccccc2c(=O)n1NC(=O)c1ccco1` gave MEKK3 PB1 HTS 101, ABCB1 block 0, WT yeast gro inh -4, MEKK2 mut-MEK5 5, ABCG2 block 8 and MEKK2 WT-MEK5 102.
NC(=O)Nc1ccc(C(=O)OCC(=O)NC2CCCCC2)cc1 was read as MEKK3 PB1 HTS 98, ABCB1 block 0, WT yeast gro inh 2, MEKK2 mut-MEK5 -2, ABCG2 block 4 and MEKK2 WT-MEK5 96.
O=C(CSc1nnc(CNC(=O)c2ccccc2)o1)NCc1ccc2c(c1)OCO2 was read as MEKK3 PB1 HTS 101, MEKK2 mut-MEK5 3 and MEKK2 WT-MEK5 103.
Screening CCCNC(=O)c1ccc2c(c1)C1C3CCC(C3)C1C(c1ccccc1)N2 (configuration not stated) returned MEKK3 PB1 HTS 78, ABCB1 block 1, WT yeast gro inh 62*, MEKK2 mut-MEK5 -5, ABCG2 block 4 and MEKK2 WT-MEK5 77.
Cc1ccccc1NS(=O)(=O)c1ccc2oc(=O)ccc2c1 was read as MEKK3 PB1 HTS 101, MEKK2 mut-MEK5 1 and MEKK2 WT-MEK5 100.
For CCc1cccc(CC)c1NC(=O)/C(C#N)=C/c1ccccc1C(F)(F)F the results were MEKK3 PB1 HTS 101, ABCB1 block 3, WT yeast gro inh 68*, MEKK2 mut-MEK5 7, ABCG2 block 16 and MEKK2 WT-MEK5 102.
Screening CC1CCCCC1n1c(=S)[nH]c2ccccc2c1=O (configuration not stated) returned MEKK3 PB1 HTS 95, ABCB1 block 0, WT yeast gro inh 76*, MEKK2 mut-MEK5 4, ABCG2 block 21 and MEKK2 WT-MEK5 94.
O=C1/C(=C/C=C/c2ccco2)SC(=S)N1c1ccc(O)cc1 was read as MEKK3 PB1 HTS 87, MEKK2 mut-MEK5 -22 and MEKK2 WT-MEK5 62*[inhibitor].
`COc1ccc(N2CCN(C(=O)C(=O)c3cn(CC(=O)N4CCCCCC4)c4ccccc34)CC2)cc1` gave MEKK3 PB1 HTS 97, MEKK2 mut-MEK5 5 and MEKK2 WT-MEK5 -5.0*.
For CCc1cc(-c2n[nH]c(=S)n2-c2ccccc2C)cs1 the results were ABCB1 block 1, WT yeast gro inh 60* and ABCG2 block 3.
`Cc1ccc(C(C(=O)NCc2ccccc2)N(Cc2cccs2)C(=O)c2ccc3c(c2)OCCO3)cc1` (configuration not stated) gave MEKK3 PB1 HTS 99, ABCB1 block 5, WT yeast gro inh 69*, MEKK2 mut-MEK5 1, ABCG2 block 18 and MEKK2 WT-MEK5 94.
`CNS(=O)(=O)c1cnccc1N1CCN(c2cccc(Cl)c2)CC1` gave MEKK3 PB1 HTS 103, ABCB1 block 1, WT yeast gro inh 1, MEKK2 mut-MEK5 2, ABCG2 block 35 and MEKK2 WT-MEK5 104.
`COc1ccc(S(=O)(=O)Nc2cc(Sc3ncn[nH]3)c(O)c3ccccc23)cc1` gave ABCB1 block 0, WT yeast gro inh 94* and ABCG2 block -1.
For CCN(CC)c1ccc(CN2CCC(C(=O)NCc3ccc(C)cc3)CC2)cc1 the results were MEKK3 PB1 HTS 60, ABCB1 block 1, WT yeast gro inh 1, MEKK2 mut-MEK5 -15, ABCG2 block 3 and MEKK2 WT-MEK5 77.
For CC(C)(C)n1nnnc1C(c1cccnc1)N1CCN(c2cccc(C(F)(F)F)c2)CC1 (configuration not stated) the results were MEKK3 PB1 HTS 96, ABCB1 block 1, WT yeast gro inh -22, MEKK2 mut-MEK5 3, ABCG2 block 1 and MEKK2 WT-MEK5 96.
Screening CCN(CC)C(=O)c1[nH]cnc1C(=O)N[C@@H](CC(C)C)C(=O)OCc1ccccc1 returned MEKK3 PB1 HTS 94, ABCB1 block 1, WT yeast gro inh -9, MEKK2 mut-MEK5 3, ABCG2 block 2 and MEKK2 WT-MEK5 102.
For O=[N+]([O-])c1ccccc1S(=O)(=O)NCCC1=CCCCC1 the results were ABCB1 block 1, WT yeast gro inh 71* and ABCG2 block 3.
COc1ccc(C(CCNCc2ccccc2)c2ccc(F)cc2)cc1 (configuration not stated) was read as MEKK3 PB1 HTS 94, ABCB1 block 4, WT yeast gro inh 60*, MEKK2 mut-MEK5 5, ABCG2 block 6 and MEKK2 WT-MEK5 103.
Screening Cc1ccc(CN2CCN(/N=C/c3ccc(C(F)(F)F)cc3)CC2)c(C)c1 returned MEKK3 PB1 HTS 125, ABCB1 block 0, WT yeast gro inh 64*, MEKK2 mut-MEK5 0, ABCG2 block -1 and MEKK2 WT-MEK5 113.
For O=C(CNS(=O)(=O)c1ccc2ccccc2c1)OCc1nnc(-c2ccccc2)o1 the results were MEKK3 PB1 HTS 99, ABCB1 block 0, WT yeast gro inh 1, MEKK2 mut-MEK5 -1, ABCG2 block -1 and MEKK2 WT-MEK5 98.
For CCCCNC(=S)N1CCN(Cc2ccc3c(c2)OCO3)CC1 the results were MEKK3 PB1 HTS 101, ABCB1 block 0, WT yeast gro inh -4, MEKK2 mut-MEK5 -6, ABCG2 block 0 and MEKK2 WT-MEK5 94.
`O=[N+]([O-])/C(C(Cl)=C(Cl)Cl)=C(/Sc1ccccc1)N1CCCCC1` gave MEKK3 PB1 HTS 102, MEKK2 mut-MEK5 -9 and MEKK2 WT-MEK5 98.
